The source of these data is ChEMBL document CHEMBL1165934, “Synthesis and in vitro toxicity of 4-MTA, its characteristic clandestine synthesis byproducts and related sulfur substituted alpha-alkylthioamphetamines” (Bioorg Med Chem, 2010).

Some results are limits rather than exact numbers.

In data set [1] the test system is HEK293. In words: Cytotoxicity against human HEK293 cells over expressing human SERT assessed as cell viability after 48 hrs by neutral red assay. It counts as cell-based. The conditions noted are these: HEK293, 48 h. The procedure, abridged:
(§1)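 Stably transfected HEK293 lines, passage ≤30, kept in DMEM with 10% FBS, 2 mM L-glutamine and Geneticin. Cells seeded at 5x10^4/well and grown to sub-confluence (24-36h), then exposed 48h. Neutral red uptake for 3 ± 1 h, then ethanol/acetic acid solubilisation, A540 minus 690 nm. Viability taken relative to vehicle. Range 1 µM-1 mM, 4 concentrations in triplicate on two independent days. pEC50 from sigmoidal fit (Hill slope 1).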

A further data set deals with SH-SY5Y. As to the kind of experiment: Cytotoxicity against human SH-SY5Y cells assessed as cell viability after 48 hrs by neutral red assay. It counts as cell-based. A digest of the protocol: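 SH-SY5Y grown in DMEM/F12 (1:1) with 10% FBS, 1 mM pyruvate, 2 mM glutamine and 0.1 mM non-essential amino acids, at 37 °C. Seeded 5x10^4 cells/well, treated 48 h, then neutral red uptake for 3 ± 1 h. Absorbance read at 540 nm (690 nm background). Viability was expressed as % of vehicle-treated cells. pEC50 came from a nonlinear sigmoidal fit (Hill slope 1), with 4 concentrations in triplicate on two separate days.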

For data set [2], the system named is HEK293. As to the kind of experiment: Cytotoxicity against human HEK293 cells over expressing human DAT assessed as cell viability after 48 hrs by neutral red assay. The conditions noted are these: HEK293, 48 h. The data set is classed as cell-based. The procedure, abridged:
as §1

Data set [3] relates to PC-12. As to the kind of experiment: Cytotoxicity against rat PC12 cells assessed as cell viability after 48 hrs by neutral red assay. It counts as cell-based. The conditions noted are these: PC-12, 48 h. A digest of the protocol:
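PC-12 (rat pheochromocytoma) cells on collagen were differentiated 7 days with 100 ng/ml NGF in low-serum DMEM/F12. Seeded at 5x10^4/well, then exposed 48h. Neutral red uptake for 3 ± 1 h, solubilised, A540 (690 nm background). Viability taken against vehicle. Tested 1 µM-1 mM, 4 concentrations in triplicate on two independent days. pEC50 by sigmoidal non-linear regression (Hill slope 1).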

Data set [4] concerns HEK293. As to the kind of experiment: Cytotoxicity against human HEK293 cells assessed as cell viability after 48 hrs by neutral red assay. The data set is classed as cell-based. The conditions noted are these: HEK293, 48 h. The procedure, abridged:
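HEK293 cells grown in DMEM with 10% FBS and 2 mM L-glutamine. Seeded at 5x10^4 cells/well and grown to sub-confluence (24-36 h), then exposed 48 h. Neutral red dye was added for 3 ± 1 h, then solubilised in 50% ethanol-1% acetic acid. A540 read with A690 background. Viability was taken as % of vehicle. pEC50 came from a sigmoidal fit (Hill slope 1) over 4 concentrations, triplicate, two independent days.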

Data set [5] relates to HEK293. In words: Cytotoxicity against human HEK293 cells over expressing human NET assessed as cell viability after 48 hrs by neutral red assay. It counts as cell-based. The conditions noted are these: HEK293, 48 h. A digest of the protocol: as §1
Data set [6] has as its system PC-12. As to the kind of experiment: Cytotoxicity against rat PC12 cells assessed as cell viability at 1 mM after 48 hrs by neutral red assay. It counts as cell-based. The following applies: pc-12, 48 h, 1000 µM. A digest of the protocol: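 Undifferentiated PC-12 cells (rat pheochromocytoma) were seeded at 5x10^4 on collagen and differentiated for seven days with 100 ng/ml NGF in low-serum DMEM/F12. They were then exposed for 48 h to single concentrations. Neutral red staining lasted 3 ± 1 h, with absorbance at 540 nm (690 nm background). Viability was taken as % of vehicle, and each concentration was compared with untreated cells by one-way ANOVA.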

Data set [7] can be described thus: Selectivity ratio of IC50 for SERT to IC50 for DAT.
Data set [8] can be described thus: Selectivity ratio of IC50 for SERT to IC50 for NET.
Data set [9] deals with Sodium-dependent serotonin transporter (Homo sapiens, UniProt P31645). As to the kind of experiment: Binding affinity to human SERT.
Sequence of Sodium-dependent serotonin transporter (P31645 whole entry): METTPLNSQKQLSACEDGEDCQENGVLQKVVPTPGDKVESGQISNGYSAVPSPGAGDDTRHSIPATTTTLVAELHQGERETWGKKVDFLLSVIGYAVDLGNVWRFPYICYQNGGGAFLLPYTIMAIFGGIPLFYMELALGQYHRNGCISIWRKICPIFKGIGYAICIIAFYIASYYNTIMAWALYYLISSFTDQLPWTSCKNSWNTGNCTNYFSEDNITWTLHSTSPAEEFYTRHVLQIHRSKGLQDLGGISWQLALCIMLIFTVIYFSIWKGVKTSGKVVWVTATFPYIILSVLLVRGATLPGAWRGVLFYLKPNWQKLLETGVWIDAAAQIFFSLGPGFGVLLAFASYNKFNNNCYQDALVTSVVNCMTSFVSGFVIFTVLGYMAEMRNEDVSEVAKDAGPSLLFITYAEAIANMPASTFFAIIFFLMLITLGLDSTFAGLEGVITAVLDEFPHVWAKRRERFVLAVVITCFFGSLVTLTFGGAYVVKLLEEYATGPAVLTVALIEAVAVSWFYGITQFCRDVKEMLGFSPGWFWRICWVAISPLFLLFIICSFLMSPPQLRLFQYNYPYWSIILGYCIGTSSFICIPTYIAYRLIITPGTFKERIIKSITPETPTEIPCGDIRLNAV

With `CSc1ccc(CC(C)NC=O)cc1` (configuration not stated), the EC50 in the data set with HEK293 [1] is 1350 µM; in the data set with SH-SY5Y it was greater than 10000 µM; with HEK293 [2], 2290 µM; in the data set on PC-12 [3], greater than 10000 µM; in the data set with HEK293 [4] it was 2880 µM; in the data set on HEK293 [5], 372 µM. The Activity result with PC-12 [6] is “Non-toxic”.
Consider `CSc1ccc(C/C(C)=N/O)cc1`, for which the EC50 in the data set on HEK293 [1] was 214 µM; in the data set with SH-SY5Y it was 339 µM; in the data set with HEK293 [2], 67.6 µM; with PC-12 [3], 776 µM; in the data set on HEK293 [4], 3020 µM; in the data set on HEK293 [5], 1740 µM. Also, the Activity result in the data set with PC-12 [6] is on record as “Toxic”.
For the compound `CNC(C)Cc1ccc2c(c1)OCO2` (configuration not stated) [MIDOMAFETAMINE], the 50% effective concentration (EC50) with HEK293 [1] was 490 µM; in the data set with HEK293 [2], 1950 µM; in the data set with HEK293 [5] it was 1550 µM.
Regarding `CSc1ccc(CC(Cc2ccc(SC)cc2)NC=O)cc1`, the EC50 in the data set with HEK293 [1] is 50.1 µM; in the data set on SH-SY5Y, 32.4 µM; in the data set on HEK293 [2], 87.1 µM; in the data set on PC-12 [3], 38 µM; in the data set on HEK293 [5] it was 457 µM.
For `CCc1nc(Cc2ccc(SC)cc2)c(C)cc1-c1ccc(SC)cc1`, the EC50 in the data set on HEK293 [1] is 34.7 µM; in the data set on SH-SY5Y, 178 µM; in the data set with HEK293 [2], 26.9 µM; with PC-12 [3] it was 29.5 µM; in the data set on HEK293 [4], 18.6 µM; in the data set with HEK293 [5], 29.5 µM.
As to `CSc1ccc(CC(Cc2ccc(SC)cc2)NC(C)=O)cc1`, the EC50 was 38.9 µM with HEK293 [1]; 603 µM in the data set on SH-SY5Y; 83.2 µM in the data set with HEK293 [2]; 4170 µM in the data set on PC-12 [3]; 50.1 µM with HEK293 [4]; 25.7 µM with HEK293 [5]. Besides, the Activity result with PC-12 [6] was “Non-toxic”.
For `CSc1ccc(CC(C)NC(C)Cc2ccc(SC)cc2)cc1` (configuration not stated), the EC50 is 25.7 µM with HEK293 [1]; 22.4 µM in the data set on SH-SY5Y; 26.3 µM in the data set on HEK293 [2]; 27.5 µM in the data set with PC-12 [3]; 16.2 µM with HEK293 [4]; 25.1 µM in the data set on HEK293 [5].
Regarding `CSc1ccc(CC(C)N)cc1` (configuration not stated) [4-METHYLTHIOAMPHETAMINE], the results for the Ratio IC50 in data set [7] and in data set [8] were 3070 and 2370, respectively. Also, the EC50 in the data set on HEK293 [1] was 22.4 µM; in the data set with SH-SY5Y, 513 µM; in the data set with HEK293 [2], 41.7 µM; with PC-12 [3] it was 295 µM; with HEK293 [5], 22.4 µM.
Take `CSc1ccc(CC(N)Cc2ccc(SC)cc2)cc1`: the EC50 with HEK293 [1] was 24.5 µM; in the data set with SH-SY5Y it was 18.6 µM; in the data set with HEK293 [2], 25.1 µM; with PC-12 [3], 631 µM; in the data set with HEK293 [4], 22.4 µM; in the data set on HEK293 [5], 126 µM. Further, the Activity entry with PC-12 [6] was “Toxic”.
On to `CSc1ccc(Cc2ccncn2)cc1`, for which the concentration giving a half-maximal response (EC50) in the data set with HEK293 [1] is 16.6 µM; in the data set with SH-SY5Y, 2950 µM; in the data set on HEK293 [2] it was 11.7 µM; with PC-12 [3], 67.6 µM; with HEK293 [4], 9.33 µM; with HEK293 [5], 63.1 µM.
As for `CCC(Cc1ccc(SC)cc1)NC=O` (configuration not stated), the EC50 was 64.6 µM in the data set on HEK293 [1]; greater than 10000 µM with SH-SY5Y; 1120 µM in the data set on HEK293 [2]; 741 µM in the data set on PC-12 [3]; 61.7 µM in the data set on HEK293 [4]; 79.4 µM in the data set on HEK293 [5]. Also, the Activity entry in the data set on PC-12 [6] is given as “Toxic”.
In the case of `CCC(Cc1ccc(SC)cc1)NC` (configuration not stated), the EC50 with HEK293 [1] is 55 µM; in the data set with HEK293 [2], 417 µM; with HEK293 [5], 66.1 µM.
Take `CCNC(Cc1ccc(SC)cc1)Cc1ccc(SC)cc1`: the EC50 in the data set with HEK293 [1] was 25.7 µM; with SH-SY5Y it was 13.8 µM; in the data set on HEK293 [2], 26.9 µM; with PC-12 [3], 229 µM; in the data set with HEK293 [4], 17 µM; in the data set with HEK293 [5] it was 263 µM. Moreover, in the data set on PC-12 [6], the Activity result was “Toxic”.
As to `CC(N)Cc1ccc2c(c1)OCO2` (configuration not stated) [TENAMFETAMINE], the EC50 in the data set on HEK293 [1] was 692 µM; in the data set with HEK293 [2], 5890 µM; in the data set on HEK293 [5], 589 µM. In data set [9], the IC50 stood at 0.478 µM.
